Data published in the EternaBench riboswitch data.

Tested on: MS2 coat protein
Assay: apparent Kd, MS2 coat protein; higher = weaker binding; RNA-MaP array; tryptophan 2.4 mM where present
Method in brief: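 Designs were transcribed by stalled E. coli RNA polymerase on Illumina sequencing-chip clusters. They were titrated with SNAP-549-labelled MS2 coat protein from 0.7 or 1.5 nM, doubling to 3 µM, without and then with constant ligand. Buffer: 100 mM Tris-HCl pH 7.5, 80 mM KCl, 4 mM MgCl2, BSA, DTT, yeast tRNA, Tween-20. Green signal was normalised to red-channel RNA signal and control-cluster median Fmax. Apparent Kd is the median of filtered per-cluster binding-curve fits.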

[1] = designed as: ON switch for tryptophan, no ligand
[2] = ligand present: tryptophan, designed as: ON switch for tryptophan
[3] = designed as: OFF switch for tryptophan, no ligand
[4] = ligand present: tryptophan, designed as: OFF switch for tryptophan

Sequence	apparent Kd [1]	apparent Kd [2]	apparent Kd [3]	apparent Kd [4]
AAUACCGGAUCGGCCGCCACUGGUUGGCCCUGUGUACAUGAGGAUCACCCAUGUCCAUCCCAAACCAGGACCGGGAUCUUUGUGC	12 nM	10.2 nM		
GCUCACAUGAGGAUCACCCAUGUACGUCCGCGAGGACCGGUACGGCCGCCACUCGUGUUAGCUUCAAACUUGUUAGUGUUAAACA	40.4 nM	16.1 nM		
AUCAUAAUAGACUCGUUAGAUUAUAUGGAACGAGGACCGGUACGGCCGCCACUCGUGAUGUACAUGAGGAUCACCCAUGUUAGCA	13.5 nM	13.5 nM		
GAGCUCGUGGACUGGCGUGCUCCGCUCCGUCGAGGACCGGUACGGCCGCCACUCGACAUGAGGAUCACCCAUGUGUGAGCUCGCU			75.3 nM	54.2 nM
AAUAAUAGGUGAUCUUGUGUCGUACCGUAACGAGGACCGGUACGGCCGCCACUCGAACAUGAGGAUCACCCAUGUAUGUAUGAUA	171 nM	128 nM		
GGGAGGGAGGCGGCCGCCACUGAUUUUCAUAUAUAUAUAACAUGAGGAUCACCCAUGUGGAUAUACAGGACCGGGCCUUUUUUUU	19.8 nM	13.2 nM		
GCAUCCUAGUCGGCCGCCACUGCAAUUGUAAUACUGCUACAUGAGGAUCACCCAUGUCCAUGUAGCAGGACCGGGACUAGGAUGC	578 nM	79.8 nM		
AACAUGAGGAUCACCCAUGUCCCAUGUGAACGAGGACCGGUACGGCCGCCACUCGAAUAAGGCGGCACAUGAGGAUCACCCACAU	168 nM	373 nM		
AACAUCACAACGGCCGCCACUGCACAUGACAACAUGAGGAUCACCCAUGUGGAUCACCCAUGUCCCAGGACCGGGUUAUGAGGAU	29.1 nM	25.9 nM		
AAAGAUCGGAAACGAUCGGCGGCUUGGGCGCGAGGACCGGUACGGCCGCCACUCGGGAAACAUGAGGAUCACCCAUGUUGCUUCU			10.9 nM	12 nM
ACAUGAGGAUCACCCAUGUGUGUAAAUCCUCGAGGACCGGUACGGCCGCCACUCGAUCGAGUGUAAGUUGAAUGUAACAUUCAAC	88.4 nM	70.5 nM		
GGGUCAGGCGCGGCCGCCACUGCGGUGAUGUGACAUGAGGAUCACCCAUGUUGUCAUGUGGCACAUAGGACCGGGUGCCUGGCCC			30.1 nM	29.9 nM
ACAUUGCGCACGGCCGCCACUGGCUAUAGAUUUAUAGCAUUAAUGAACAUGAGGAUCACCCAUGUCAGGACCGGGUGCGAACCAU	17.3 nM	19.7 nM		
ACAUGAGGAUCACCCAUGUGAAGCAGGGUACGAGGACCGGUACGGCCGCCACUCGAGGAUUAUGCCGAGUGAAUGGCAACGAUGU			14.4 nM	15.4 nM
AGAGGUAUACAUGGAAACAUGUAUAUUUCACGAGGACCGGUACGGCCGCCACUCGGUACCGGAAACACAUGAGGAUCACCCAUGU			18.7 nM	16.9 nM
UUACCGUAAGGUAUACCGGUCUACAAUAAUCGAGGACCGGUACGGCCGCCACUCGAUGUGUAAUCACAUGAGGAUCACCCAUGUA	23.3 nM	18.5 nM		
AGGUGCGGCACGGCCGCCACUGCGGUGGUGUGACAUGAGGAUCACCCAUGUUGUCAUGCGGCCCUUAGGACCGGGUGGCGUGCCU			39.7 nM	46 nM
CCAUAAGUACCGGUCCUCAGAUCCUCAUGACGAGGACCGGUACGGCCGCCACUCGAAACAUGAGGAUCACCCAUGUAAUAAUACC			39.2 nM	26.4 nM
GAUAUUUGAAAACAAAUAUCAGUGGGUGAACGAGGACCGGUACGGCCGCCACUCGGACAUGAGGAUCACCCAUGUCCAUGUGAAA			15.6 nM	37.4 nM
UAUAAUAACUCGGCCGCCACUGGCACAUGAGGAUCACCCAUGUCUAUAUAUAAUAUAUAGUUGCACAGGACCGGGAGAUAUAUAU			8.95 nM	8.21 nM
AAUUAGAUGUCGGCCGCCACUGAUGUGUCUGUUGCGUCCAGUGUGUACAUGAGGAUCACCCAUGUCAGGACCGGGACUUUAAAUU			11 nM	34 nM
CGCAACAUGAGGAUCACCCAUGUAAUGACGCGAGGACCGGUACGGCCGCCACUCGCCUGCCAAUGAGCGCAUGCGGCCUGGGUAU			11.6 nM	14.5 nM
AUUCAUGGAAACAUGACAUAGGGAUCACUCCGAGGACCGGUACGGCCGCCACUCGCGAGGAGGCACAUGAGGAUCACCCAUGUUA	49 nM	39.7 nM		
CCGCCUGCCUCACAUGAGGAUCACCCAUGUCGAGGACCGGUACGGCCGCCACUCGUCGUCGGUAAUACAGGCAUUGAAUAAUAUA			11.2 nM	45.1 nM

Sequence	apparent Kd [1]	apparent Kd [2]	apparent Kd [3]	apparent Kd [4]
GCCGGUACGUCGGCAAAGCCGAUGUGCCAGCGAGGACCGGUACGGCCGCCACUCGUACAUGAGGAUCACCCAUGUCCGGUCCGGC	44.7 nM	49 nM		
ACAUGAGGAUCACCCAUGUAACGGCAUAAUCGAGGACCGGUACGGCCGCCACUCGGAAUCAGUGACAGGCAUAUUUAUUAUAAGA			9.88 nM	10 nM
AAUUAAACAUCGGCCGCCACUUACUCAUGAGGUAACAACAUGAGGAUCACCCAUGUUUGAGGAUCAAGGACCGGGAUGUAAUAAU	31.3 nM	22.6 nM		
UUAUAAGUACCGGUCCUCAGAUCCUCAUGACGAGGACCGGUACGGCCGCCACUCGAAACAUGAGGAUCACCCAUGUAAUAACAUU			20 nM	20.1 nM
AUAACAUGAGGAUCACCCAUGUAUUGGUAACGAGGACCGGUACGGCCGCCACUCGUAUUUUGGUGGUAUUAUAUAUAUAUGAUUA	20.8 nM	19.7 nM		
CACAGUGCGAAUUUGAAUUCGCACGAUCCUCGAGGACCGGUACGGCCGCCACUCGCGCGGGUCGUACAUGAGGAUCACCCAUGUC	166 nM	842 nM		
CACGAAAGAUCGGCCGCCACUAAUCGAUGUGUUCUUUCACAUGAGGAUCACCCAUGUUCUUGCGUUAGGACCGGGAUUGAGCGUG			38.7 nM	31.9 nM
GGUACAUGAGGAUCACCCAUGUAUUGGUACCGAGGACCGGUACGGCCGCCACUCGCAUGACAUGAGGAUCACCCAUGUGAAACCU	52.5 nM	66.5 nM		
ACACAAUACAUGAGGAUCACCCAUGUAUAACGAGGACCGGUACGGCCGCCACUCGAAUACUGUAAUCCUCGGAAUAUUAUGUGAA			39 nM	19.1 nM
CACAGUGCGAAUUUGAAAUCGCACGAUCCUCGAGGACCGGUACGGCCGCCACUCGCGCGGGUCGUACAUGAGGAUCACCCAUGUC	317 nM	545 nM		
AAUUCAAGGUUCUUGAUGUAUUAUAUAUUUCGAGGACCGGUACGGCCGCCACUCGUUAAUUACAUGAGGAUCACCCAUGUUAGCU			17 nM	20.9 nM
GAUCGAAAUAACGCAUAGGAAAACUAUGCGCGAGGACCGGUACGGCCGCCACUCGUCCUCACAUGAGGAUCACCCAUGUACGAUC			22.4 nM	58.6 nM
ACGCUGCAUAGGAAAACUAUGUAGCGAAAUCGAGGACCGGUACGGCCGCCACUCGUCCUCAACAUGAGGAUCACCCAUGUAAUAA			19.9 nM	34.7 nM
GCGGAAUAAUCGGCCGCCACUAUGAGACAGGAAACUGUCACAUGAGGAUCACCCAUGUAUCCUCAUAGGACCGGGAUUAAAACGC	76.3 nM	19.4 nM		
CACGAAAGAUCGGCCGCCACUAAUCUAUGUGUUCUUUCACAUGAGGAUCACCCAUGUUCUUGCGUUAGGACCGGGAUUGAGCGUG			34.1 nM	36.4 nM
AUACAUGAGGAUCACCCAUGUGAUGGCCGGCGAGGACCGGUACGGCCGCCACUCGUGAUCCGUCCUGAAAGCAAAGCUUCCAGCA	182 nM	239 nM		
CUACAUGUAGUUAAACCGGUCAACAAUAAUCGAGGACCGGUACGGCCGCCACUCGAUGUGUUAUACACAUGAGGAUCACCCAUGU	23.2 nM	18.9 nM		
AACAUGAGGAUCACCCAUGUCCCAUGUGAACGAGGACCGGUACGGCCGCCACUCGACCGAGGCGGCACAUGAGGAUCACCCGCAU	375 nM	926 nM		
GUCUUUGACGAUCUGGGAAAACCAGAUCGACGAGGACCGGUACGGCCGCCACUCGUGUUUUCUUUACAUGAGGAUCACCCAUGUA	13.1 nM	12.7 nM		
UAAUAAUUCCUCAUGUCACGAGUGGCAUAACGAGGACCGGUACGGCCGCCACUCGAACAUGAGGAUCACCCAUGUAGCCACUCGA	143 nM	113 nM		
AACAUGAGGAUCACCCAUGUGUCCUCGAAACGAGGACCGGUACGGCCGCCACUCGAAUAAGCUGUUGACGAAAAGUCAGCAGCAA			257 nM	670 nM
GGAUAGGACACGGCCGCCACUAGCUAGGAUACUAGCAACAUUUCCUCACAUGAGGAUCACCCAUGUAGGACCGGGUGUCCUAUCG			111 nM	135 nM
UCGUUUUAGUCGGCCGCCACUGUAUGCAUGUUUAACAUGAGGAUCACCCAUGUCCCGUACUAUUUCAGGACCGGGACGUAAUCGA	322 nM	156 nM		
UAUAUAUAUCACUAACUGUUCUUGAGGUCUCGAGGACCGGUACGGCCGCCACUCGGGCCGCCUCACAUGAGGAUCACCCAUGUCC			56.4 nM	68.2 nM
